Measurements reported in ChEMBL document CHEMBL3272048, “Syntheses and uncoupling activities of alkyl dithiocarbazates and alkyl pyridinecarbonyldithiocarbazates” (J Med Chem, 1978).
The source made the active and inactive calls. The rule behind the calls is not given here.

How the values were obtained:
[1] = Uncoupling of electron transport protein complex in alkyl pyridine carbonyldithiocarbazates-stimulated rat liver mitochondria assessed as concentration required to 100% uncoupling
In short: (§1)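 Rat liver mitochondria were isolated by the Hogeboom method, with protein measured by Biuret. Protein varied by footnote, 1.33–2.12 mg/3.3 mL. Mitochondria in state 4 were kept in pH 7.2 medium (200 mM sucrose, 10 mM phosphate, 2 mM MgCl₂, 1 mM EDTA, 10 mM succinate, 1 μg rotenone). They were titrated with compound in Me₂SO, and O₂ uptake was read by Galvani electrode. The minimum concentration giving maximal respiration release was taken; values are means of ≥3 runs.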

[2] = Uncoupling of electron transport protein complex in alkyl pyridine carbonyldithiocarbazates-stimulated rat liver mitochondria up to 100 uM; in short: as §1
Rattus norvegicus [3] = species on record: Rattus norvegicus; test: Respiration rate of electron transport protein complex in rat liver mitochondria […] assessed as oxygen consumption at 5 uM in presence of ascorbate and TMPD
In short: (§2)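 Rat liver mitochondria at 3.0 mg protein in pH 7.4 medium (200 mM sucrose, 10 mM potassium phosphate, 2 mM MgCl₂, 1 mM EDTA), 25 °C. Substrate was 10 mM ascorbate plus 200 μM TMPD, with 2 μg rotenone. State 4 respiration was read as oxygen uptake on a Clark-type electrode.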

Rattus norvegicus [4] = species on record: Rattus norvegicus; test: Respiration rate of electron transport protein complex in rat liver mitochondria […] assessed as oxygen consumption at 1 uM in presence of succinate
In short: (§3)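 State 4 respiration of rat liver mitochondria (3.0 mg protein, 25 °C) was followed with a Clark-type electrode. Medium was pH 7.4 with 200 mM sucrose, 10 mM potassium phosphate, 2 mM MgCl₂ and 1 mM EDTA. Substrate was 10 mM succinate with 1 μg rotenone.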

Rattus norvegicus [5] = species on record: Rattus norvegicus; test: Respiration rate of electron transport protein complex in rat liver mitochondria […] assessed as oxygen consumption at 2 uM in presence of glutamate and malate
In short: (§4)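 Oxygen uptake by rat liver mitochondria (3.0 mg protein) was measured with a Clark-type electrode at 25 °C. Medium at pH 7.4 held 200 mM sucrose, 10 mM potassium phosphate, 2 mM MgCl₂ and 1 mM EDTA. Substrate was 10 mM glutamate plus 10 mM malate.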

Rattus norvegicus [6] = species on record: Rattus norvegicus; test: Respiration rate of electron transport protein complex in rat liver mitochondria […] assessed as oxygen consumption at 2 uM in presence of succinate; in short: as §3
Rattus norvegicus [7] = species on record: Rattus norvegicus; test: Respiration rate of electron transport protein complex in rat liver mitochondria […] assessed as oxygen consumption at 2 uM in presence of ascorbate and TMPD; in short: as §2
Rattus norvegicus [8] = species on record: Rattus norvegicus; test: Respiration rate of electron transport protein complex in rat liver mitochondria […] assessed as oxygen consumption at 1 uM in presence of glutamate and malate; in short: as §4
Rattus norvegicus [9] = species on record: Rattus norvegicus; test: Respiration rate of electron transport protein complex in rat liver mitochondria […] assessed as oxygen consumption at 1 uM in presence of ascorbate and TMPD; in short: as §2
Rattus norvegicus [10] = species on record: Rattus norvegicus; test: Respiration rate of electron transport protein complex in rat liver mitochondria […] assessed as oxygen consumption at 5 uM in presence of glutamate and malate; in short: as §4
Rattus norvegicus [11] = species on record: Rattus norvegicus; test: Respiration rate of electron transport protein complex in rat liver mitochondria […] assessed as oxygen consumption at 6 uM in presence of ascorbate and TMPD; in short: as §2
[12] = Uncoupling of electron transport protein complex in alkyl pyridine carbonyldithiocarbazates-stimulated rat liver mitochondria up to 500 uM; in short: as §1

Compound	Activity [1] [µM]	other results
CCCCCCSC(=S)NNC(=O)c1ccccn1	50	
CCCCCCSC(=S)NNC(=O)c1ccncc1	6.58	
CCCCCCCCSC(=S)NNC(=O)c1ccccn1	3.7	
CCCCCSC(=S)NNC(=O)c1ccccn1	90	
CCCCCCCSC(=S)N(C)NC(=O)c1ccccn1		Activity [2]: inactive
CCCCCSC(=S)NN	900	
CCCCCCCCCSC(=S)NNC(=O)c1ccncc1	0.86	Activity (Rattus norvegicus [3]): 250 min⁻¹; Activity (Rattus norvegicus [4]): 361 min⁻¹; Activity (Rattus norvegicus [5]): 278 min⁻¹; Activity (Rattus norvegicus [7]): 222 min⁻¹; Activity (Rattus norvegicus [8]): 178 min⁻¹; Activity (Rattus norvegicus [9]): 214 min⁻¹
CCCCCCCCSC(=S)N(C)NC(=O)c1ccccn1		Activity [2]: inactive
CCCCCSC(=S)NNC(=O)c1ccncc1	17.5	
CCCCCCSC(=S)N(C)NC(=O)c1ccccn1		Activity [2]: inactive
CCCSC(=S)NNC(=O)c1ccccn1	290	
CCCCCCCCCS/C(S)=N/NC(=O)c1ccccn1	2.9	Activity (Rattus norvegicus [4]): 167 min⁻¹; Activity (Rattus norvegicus [5]): 111 min⁻¹; Activity (Rattus norvegicus [6]): 250 min⁻¹; Activity (Rattus norvegicus [11]): 248 min⁻¹; Activity (Rattus norvegicus [8]): 89 min⁻¹; Activity (Rattus norvegicus [9]): 220 min⁻¹; Activity (Rattus norvegicus [10]): 180 min⁻¹
CCCCCCSC(=S)NN	350	
CSC(=S)NNC(=O)c1ccccn1	1870	
CSC(=S)NNC(=O)c1ccncc1	1900	
CCCCCCCCCSC(=S)N(C)NC(=O)c1ccccn1		Activity [2]: inactive
CCCCCSC(=S)N(C)NC(=O)c1ccccn1		Activity [12]: inactive
CCCCSC(=S)NNC(=O)c1ccncc1	62.5	
CCCCCCCSC(=S)NN	140	
CCCCSC(=S)NNC(=O)c1ccccn1	240	
CCCCCCCSC(=S)NNC(=O)c1ccccn1	4.7	
CCCCCCCSC(=S)NNC(=O)c1ccncc1	1.95	
CCCCCCCCSC(=S)NNC(=O)c1ccncc1	0.84	

Now from value to compound, other results behind:

Activity [1] [µM]	Compound	other results
1.1	CCCCCCCCCSC(=S)NNC(=O)c1cccnc1	Activity (Rattus norvegicus [3]): 236 min⁻¹; Activity (Rattus norvegicus [4]): 250 min⁻¹; Activity (Rattus norvegicus [5]): 178 min⁻¹; Activity (Rattus norvegicus [6]): 300 min⁻¹; Activity (Rattus norvegicus [7]): 227 min⁻¹; Activity (Rattus norvegicus [8]): 125 min⁻¹; Activity (Rattus norvegicus [9]): 208 min⁻¹; Activity (Rattus norvegicus [10]): 263 min⁻¹
1000	CCSC(=S)NNC(=O)c1cccnc1	
14	CCCCCCCSC(=S)NNC(=O)c1cccnc1	
1280	CCSC(=S)NNC(=O)c1ccccn1	
105	CCCCCSC(=S)NNC(=O)c1cccnc1	
360	CCCCSC(=S)NNC(=O)c1cccnc1	
370	CCCSC(=S)NNC(=O)c1cccnc1	
109	CCCSC(=S)NNC(=O)c1ccncc1	
2160	CSC(=S)NNC(=O)c1cccnc1	
1200	CCSC(=S)NNC(=O)c1ccncc1	
89	CCCCCCSC(=S)NNC(=O)c1cccnc1	
1.3	CCCCCCCCSC(=S)NNC(=O)c1cccnc1	
